Experimental data published in ChEMBL document CHEMBL3797189, “Small Molecule Inhibitors of Cyclophilin D To Protect Mitochondrial Function as a Potential Treatment for Acute Pancreatitis” (J Med Chem, 2016).
Active and inactive are the calls of the source. The rule behind the calls is not given here.

Legend:
Pancreatic acinar cell [1] = experiment: Inhibition of taurolithocholate acid 3-sulfate-induced necrosis in CD1 mouse pancreatic acinar cells at 10 uM after 30 mins by propidium iodide staining based confocal microscopic analysis; assay type: functional
In short: (§1)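 Freshly isolated murine pancreatic acinar cells were exposed to the pancreatitis toxin taurolithocholate acid 3-sulphate (500 µM) with inhibitor at 0.1, 1.0 and 10 µM or at 1 and 10 µM.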

Pancreatic acinar cell [2] = experiment: Inhibition of taurolithocholate acid 3-sulfate-induced necrosis in CD1 mouse pancreatic acinar cells at 1 uM after 30 mins by propidium iodide staining based confocal microscopic analysis; assay type: functional; in short: as §1
[3] = Cytotoxicity against CD1 mouse pancreatic acinar cells at 1 to 10 uM after 30 mins by propidium iodide staining based confocal microscopic analysis; details: pancreatic acinar cell, 0.5 h
In short: (§2)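 As a parallel cytotoxicity control, freshly isolated murine pancreatic acinar cells were exposed to compounds alone, without TLCS, at 0.1, 1.0 and 10 µM or at 1 and 10 µM. Necrotic cell death was scored.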

Pancreatic acinar cell [4] = experiment: Inhibition of taurolithocholate acid 3-sulfate-induced necrosis in CD1 mouse pancreatic acinar cells at 1 to 10 uM after 30 mins by propidium iodide staining based confocal microscopic analysis; assay type: functional; in short: as §1
[5] = Cytotoxicity against CD1 mouse pancreatic acinar cells at 0.1 to 10 uM after 30 mins by propidium iodide staining based confocal microscopic analysis; details: pancreatic acinar cell, 0.5 h; in short: as §2
Pancreatic acinar cell [6] = experiment: Inhibition of taurolithocholate acid 3-sulfate-induced change in mitochondrial membrane potential in CD1 mouse pancreatic acinar cells at 0.1 to 10 uM after 30 mins by tetramethyl rhodamine methyl ester dye based fluorescence analysis; assay type: functional, cell membranes
Pancreatic acinar cell [7] = experiment: Inhibition of taurolithocholate acid 3-sulfate-induced necrosis in human pancreatic acinar cells at 10 uM after 30 mins by propidium iodide staining based confocal microscopic analysis; assay type: functional
[8] = Cytotoxicity against CD1 mouse pancreatic acinar cells at 10 uM after 30 mins by propidium iodide staining based confocal microscopic analysis; details: pancreatic acinar cell, 0.5 h; in short: as §2

| SMILES | inhibition (Pancreatic acinar cell [1]) | inhibition (Pancreatic acinar cell [2]) | Activity [3] | inhibition (Pancreatic acinar cell [4]) | Activity [5] | inhibition (Pancreatic acinar cell [6]) | inhibition (Pancreatic acinar cell [7]) | Activity [8] |
| --- | --- | --- | --- | --- | --- | --- | --- | --- |
| CCOC(=O)[C@H](CCSC)NC(=O)NCc1ccc(N)cc1 | Active | inactive | Non-toxic | – | – | – | – | – |
| CSCC[C@H](NC(=O)NCc1ccc(N)cc1)C(=O)N1CCC[C@H]1c1ccccc1SC | – | – | – | Active | Non-toxic | Active | Active | – |
| Nc1ccc(CNC(=O)NCC(=O)N2CCC[C@@H]2c2ccccc2Br)cc1 | Active | inactive | – | – | – | – | – | Toxic |
